These results are taken from ChEMBL document CHEMBL3244091, “Effects of thiophene analogues of chloroamphetamines on central serotonergic mechanisms” (J Med Chem, 1978).

Usually LD50 stands for the dose expected to kill half of the subjects tested. For orientation: inhibition means the share of the control response that was lost under treatment. As a reminder, the inhibition in vivo is the relative decrease from the control value, in per cent. By IC50 is commonly meant the midpoint of a concentration-inhibition curve.

The nature of data set [1]: Toxicity in ip dosed ICR Swiss mouse. The settings on record: in vivo. The format is organism-based.
The subject of data set [2] is Rattus norvegicus. Briefly: Reduction in 5-HT level in Wistar rat brain synaptosomes at 15 mg/kg, ip measured after 4 hrs by fluorometric assay. The data set is classed as functional. The arrangement: scale not given: the % may be the effect or the level left. The settings on record: route intraperitoneal.
The target of data set [3] is Sodium-dependent serotonin transporter (Rattus norvegicus) (UniProt P31652). Kind of data set: Inhibition of SERT-mediated 5-HT uptake in Wistar rat brain synaptosomes at 0.2 uM. The data set is classed as subcellular.
The subject of data set [4] is Mus musculus. Kind of data set: Increase in spontaneous locomotor activity in ICR Swiss mouse at 10 mg/kg, ip measured after 30 to 270 mins post compound administration. The data set is classed as functional, organism-based. Further details: dose 10 mg/kg. The method in brief:
(§1)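 Male ICR Swiss mice (20-25 g), compound in saline ip, housed three per cage at ≤18 °C. Starting 30 min and 4.5 h after injection, each mouse was placed in a circular actophotometer (25 cm diameter, four photocells, central light) for 30 min. A count was scored per cross of two consecutive beams (locomotion only). Means of at least eight animals per group.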

Data set [5] relates to Rattus norvegicus. Briefly: Inhibition of SERT-mediated 5-HT uptake in Wistar rat brain at 15 mg/kg, ip measured after 24 hrs. The format is functional. The settings on record: route intraperitoneal. In short, it runs like this:
(§2)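 Male Wistar-derived rats were dosed ip (saline vehicle) and killed 24 h or 7 days later. Whole brains were homogenized in 8 vol 0.25 M sucrose.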

Data set [6] concerns Rattus norvegicus. Kind of data set: Reduction in 5-HT level in Wistar rat brain synaptosomes at 15 mg/kg, ip measured after 24 hrs by fluorometric assay. The format is functional. Further details: scale not given: the % may be the effect or the level left. The conditions noted are these: route intraperitoneal.
The nature of data set [7]: Inhibition of MAO in Wistar rat brain using [3H]serotonin as substrate.
The species named for data set [8] is Rattus norvegicus. Kind of data set: Ratio of PCA IC50 to compound IC50 for MAO in Wistar rat brain using [3H]serotonin as substrate.
For data set [9], the system named is Mus musculus. Kind of data set: Increase in spontaneous locomotor activity in ICR Swiss mouse at 10 mg/kg, ip measured after 4 hrs post compound administration. Further details: dose 10 mg/kg. The format is functional, organism-based. The method in brief: as §1
Data set [10] deals with Rattus norvegicus. Briefly: Inhibition of SERT-mediated 5-HT uptake in Wistar rat brain at 15 mg/kg, ip measured after 7 days. The format is functional. The conditions noted are these: 168 h, route intraperitoneal. The method in brief:
as §2

In data set [11] the target is Sodium-dependent serotonin transporter (Rattus norvegicus, UniProt P31652). Briefly: Inhibition of SERT-mediated 5-HT uptake in Wistar rat brain synaptosomes. The data set is classed as subcellular.
The subject of data set [12] is Rattus norvegicus. Briefly: Reduction in 5-HT level in Wistar rat brain synaptosomes at 15 mg/kg, ip measured after 7 days by fluorometric assay. The arrangement: scale not given: the % may be the effect or the level left. The format is functional. The settings on record: route intraperitoneal.
The subject of data set [13] is Rattus norvegicus. Kind of data set: Inhibition of SERT-mediated 5-HT uptake in Wistar rat brain at 7.5 mg/kg, ip measured after 24 hrs. The conditions noted are these: route intraperitoneal. The format is functional. In short, it runs like this: as §2
Data set [14] concerns Rattus norvegicus. Briefly: Reduction in 5-HT level in Wistar rat brain synaptosomes at 7.5 mg/kg, ip measured after 24 hrs by fluorometric assay. The format is functional. The arrangement: scale not given: the % may be the effect or the level left. The conditions noted are these: route intraperitoneal.
Data set [15] deals with Rattus norvegicus. Briefly: Inhibition of SERT-mediated 5-HT uptake in Wistar rat brain at 7.5 mg/kg, ip measured after 7 days. The format is functional. The settings on record: 168 h, route intraperitoneal. In short, it runs like this: as §2
Data set [16] has as its system Rattus norvegicus. Kind of data set: Reduction in 5-HT level in Wistar rat brain synaptosomes at 7.5 mg/kg, ip measured after 4 hrs by fluorometric assay. The data set is classed as functional. Further details: scale not given: the % may be the effect or the level left. The conditions noted are these: route intraperitoneal.
Data set [17] concerns Rattus norvegicus. Briefly: Reduction in 5-HT level in Wistar rat brain synaptosomes at 7.5 mg/kg, ip measured after 7 days by fluorometric assay. The conditions noted are these: route intraperitoneal. The data set is classed as functional. Further details: scale not given: the % may be the effect or the level left.

Active and inactive are the calls of the source. The rule behind the calls is not given here.

Chain of Sodium-dependent serotonin transporter (Rattus norvegicus) (P31652 whole entry): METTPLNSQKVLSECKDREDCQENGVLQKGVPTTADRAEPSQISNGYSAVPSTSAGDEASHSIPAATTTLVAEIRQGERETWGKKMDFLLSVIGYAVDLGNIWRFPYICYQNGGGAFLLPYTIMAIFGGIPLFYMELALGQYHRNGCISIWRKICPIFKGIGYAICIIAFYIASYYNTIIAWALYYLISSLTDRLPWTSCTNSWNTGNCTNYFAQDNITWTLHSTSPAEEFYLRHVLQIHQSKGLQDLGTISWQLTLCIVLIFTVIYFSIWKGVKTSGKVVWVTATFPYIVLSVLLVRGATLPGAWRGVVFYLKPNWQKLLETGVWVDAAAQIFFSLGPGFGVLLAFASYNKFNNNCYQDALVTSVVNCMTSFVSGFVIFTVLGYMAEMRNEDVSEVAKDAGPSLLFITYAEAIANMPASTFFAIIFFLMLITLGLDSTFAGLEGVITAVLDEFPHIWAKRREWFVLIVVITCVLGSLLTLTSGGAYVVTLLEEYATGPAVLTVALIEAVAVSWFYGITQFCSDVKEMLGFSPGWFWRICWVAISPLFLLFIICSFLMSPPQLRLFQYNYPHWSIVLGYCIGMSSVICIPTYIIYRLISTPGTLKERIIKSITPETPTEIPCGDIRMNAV
Chain of Sodium-dependent serotonin transporter (P31652 whole entry): as above

In the case of `CC(N)Cc1sccc1Cl.Cl` (racemic), in data set [1], the LD50 is 101 mg/kg. Further, the Activity in the data set with Rattus norvegicus [2] amounted to 2.8%. This compound displayed an inhibition in [3] of 6.6%. In addition, the outcome in the data set with Mus musculus [4] was inactive.

Compound `CC(N)Cc1cc(Cl)cs1.Cl` (racemic) gave an LD50 in data set [1] of 128 mg/kg. Also, the Activity in the data set with Rattus norvegicus [2] is reported as 22.1%; in the data set on Rattus norvegicus [6], 18.3%. In the data set on Rattus norvegicus [5], this compound registered an inhibition in vivo at 15 mg/kg of 6.7%. In data set [3], this compound returned an inhibition of 18.7%. The outcome in the data set on Mus musculus [4] was Active.

`CC(N)Cc1sc(Cl)cc1Cl.Cl` (racemic) gave a median lethal dose (LD50) in [1] of 135 mg/kg. The results for the Activity in the data set with Rattus norvegicus [2] and in the data set on Rattus norvegicus [6] were 12.1% and 13.3%, respectively. In the data set with Rattus norvegicus [5], this compound came in with an inhibition in vivo at 15 mg/kg of 24.5%. In data set [3], this compound gave an inhibition of 19.4%. For the same compound, in the data set with Mus musculus [4], the result was inactive. The compound also yielded an IC50 in data set [7] of 2500 nM.

With `CC(N)Cc1scc(Cl)c1Cl.Cl` (racemic), the Ratio IC50 in the data set listed under Rattus norvegicus [8] came to 15. In [1], this compound had an LD50 of 121 mg/kg. In addition, the Activity in the data set with Rattus norvegicus [2] turned out to be 10.3%; in the data set with Rattus norvegicus [6], 11.7%. The same compound had an inhibition in vivo at 15 mg/kg with Rattus norvegicus [5] of 0.4%. In [3], this compound yielded an inhibition of 27.5%. For the same compound, in the data set on Mus musculus [4], the outcome was Active. In addition, the IC50 in data set [7] worked out at 250 nM.

With `CC(N)Cc1cccs1.Cl` (racemic), the LD50 in [1] was 162 mg/kg. This compound showed an Activity with Rattus norvegicus [2] of 4.3%. The compound also showed an inhibition in data set [3] of 5.3%. Moreover, the outcome in the data set on Mus musculus [4] was Active.

Consider `CC(N)Cc1ccc(Cl)s1.Cl` (racemic), for which the LD50 in [1] was 113 mg/kg. The Activity came to 14.5% with Rattus norvegicus [2] and 15.4% in the data set with Rattus norvegicus [6]. Besides, the inhibition in vivo at 15 mg/kg in the data set with Rattus norvegicus [5] was found to be 4.1%. Moreover, the outcome in the data set on Mus musculus [9] and in the data set on Mus musculus [4] was Active. Also, in data set [3], the inhibition stood at 17.7%.

As to `CC(N)Cc1cc(Cl)c(Cl)s1.Cl` (racemic), the inhibition in vivo at 15 mg/kg in the data set on Rattus norvegicus [10] is 32.4%; in the data set with Rattus norvegicus [5] it was 30.4%. The IC50 in data set [11] is 450 nM. In addition, the LD50 in [1] was 133 mg/kg. Moreover, the Activity in the data set on Rattus norvegicus [2] worked out at 49.3%; in the data set on Rattus norvegicus [6], 50.7%; in the data set on Rattus norvegicus [12], 41.6%. Further, the inhibition in data set [3] came out at 40.5%. The result in the data set on Mus musculus [4] was Active.

Consider `CC(N)Cc1ccc(Cl)cc1.Cl` (racemic), for which the IC50 was found to be 500 nM in data set [11] and 3700 nM in data set [7]. The inhibition in vivo at 7.5 mg/kg with Rattus norvegicus [13] is 45.5%; with Rattus norvegicus [15], 34.3%. In addition, the LD50 in data set [1] amounted to 64 mg/kg. Also, in the data set with Mus musculus [9], the outcome was Active. In data set [3], this compound had an inhibition of 38.4%. For the same compound, the Activity is listed as 47.6% in the data set with Rattus norvegicus [14], 48.6% in the data set with Rattus norvegicus [16] and 63.7% in the data set on Rattus norvegicus [17].
